This is an account of results in ChEMBL document CHEMBL1949592, “Synthesis and antiviral activity of 2'-deoxy-2'-fluoro-2'-C-methyl-7-deazapurine nucleosides, their phosphoramidate prodrugs and 5'-triphosphates” (Bioorg Med Chem Lett, 2011).

The source made the active and inactive calls. The calls are words filed in the database; no cut-off is given here. A value given as a limit tells only on which side of the number the result lay.

The target of data set [1] is RNA-directed RNA polymerase (Hepacivirus hominis, UniProt O39930, S282T). The data set is described as follows: Inhibition of Hepatitis C virus NS5B Cdelta 21 RNA dependent RNA polymerase S282T mutant expressed in Escherichia coli BL21(DE3).
The subject of a further data set is Hepacivirus hominis. The data set is described as follows: Fold resistance, ratio of HCV NS5B Cdelta 21 RNA dependent RNA polymerase S282T mutant to IC50 for IC50 for HCV wild type NS5B Cdelta 21 RNA dependent RNA polymerase.
Data set [2] in a line: Inhibition of Hepatitis C virus wild-type NS5B Cdelta 21 RNA dependent RNA polymerase expressed in Escherichia coli BL21(DE3). Further details: species or system Hepacivirus hominis.
The test system of another data set is Vero. The data set is described as follows: Cytotoxicity against african green monkey Vero cells after 3 days by hemocytometer analysis. The class given is cell-based. The conditions noted are these: Chlorocebus sabaeus, 72 h.
The next data set has as its system Hepatitis C virus. The data set is described as follows: Antiviral activity against Hepatitis C virus infected in human HuH7 cells assessed as decrease in viral RNA level after 96 hrs by RT-PCR. Format: functional, organism-based, Hepacivirus hominis. The conditions noted are these: Huh-7, 96 h.
In the next data set the test system is PBMC. The data set is described as follows: Cytotoxicity against human PBMC after 6 days by trypan blue exclusion method. The class given is cell-based. The following applies: 144 h.
The next data set concerns Hepatitis B virus. The data set is described as follows: Antiviral activity against wild type Hepatitis B virus infected in hepatocytes. Format: functional, organism-based. The following applies: Hepatocyte.
In data set [3] the test system is Huh-7. The data set is described as follows: (§1) Cytotoxicity against human HuH7 cells assessed as reduction of 50% rRNA level after 96 hrs. The conditions noted are these: huh-7, 96 h. The class given is cell-based. An outline of the steps: (§2)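 Huh-7 cells carrying the HCV replicon were exposed to compound for 96 h. Toxicity was read as a fall in cellular rRNA.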

Data set [4] has as its system Human immunodeficiency virus 1. The data set is described as follows: Antiviral activity against HIV1 LAV1 infected in PHA-stimulated human PBMC assessed as reduction in RT activity after 6 days by micromethod-based beta scintillation counting. The conditions noted are these: Human immunodeficiency virus 1, LAV1, 144 h. Format: functional, organism-based.
The next data set concerns CCRF-CEM. The data set is described as follows: Cytotoxicity against human CEM cells after 6 days by trypan blue exclusion method. The class given is cell-based. The following applies: 144 h.
Data set [5] can be described thus: as §1. The class given is cell-based, Huh-7. The conditions noted are these: HuH7 cells. An outline of the steps: as §2
Data set [6] relates to Huh-7. The data set is described as follows: Metabolic stability in human HuH7 cells assessed as diphosphate level at 50 uM after 4 hrs by LC-MS/MS analysis. The class given is ADME, cell-based. The conditions noted are these: huh-7, 4 h. An outline of the steps: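 For the cellular pharmacology study, Huh-7 cells were incubated separately with the nucleoside or its phosphoramidate prodrug at 50 μM for 4 h at 37 °C, then washed with phosphate-buffered saline before analysis of intracellular metabolites.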

Data set [7] has as its system Huh-7. The data set is described as follows: Metabolic stability in human HuH7 cells assessed as 5'-monophosphate level at 50 uM after 4 hrs by LC-MS/MS analysis. The class given is ADME, cell-based. The following applies: huh-7, 4 h. An outline of the steps: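 Huh-7 cells were exposed to the parent nucleoside or its phosphoramidate prodrug, each separately at 50 μM, at 37 °C for 4 h, then washed with phosphate-buffered saline before intracellular analysis.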

Another data set relates to HepG2. The data set is described as follows: Cytotoxicity against human HepG2 cells by neutral red dye uptake assay. The class given is cell-based.

RNA-directed RNA polymerase, sequence (O39930 entry or part of it S282T): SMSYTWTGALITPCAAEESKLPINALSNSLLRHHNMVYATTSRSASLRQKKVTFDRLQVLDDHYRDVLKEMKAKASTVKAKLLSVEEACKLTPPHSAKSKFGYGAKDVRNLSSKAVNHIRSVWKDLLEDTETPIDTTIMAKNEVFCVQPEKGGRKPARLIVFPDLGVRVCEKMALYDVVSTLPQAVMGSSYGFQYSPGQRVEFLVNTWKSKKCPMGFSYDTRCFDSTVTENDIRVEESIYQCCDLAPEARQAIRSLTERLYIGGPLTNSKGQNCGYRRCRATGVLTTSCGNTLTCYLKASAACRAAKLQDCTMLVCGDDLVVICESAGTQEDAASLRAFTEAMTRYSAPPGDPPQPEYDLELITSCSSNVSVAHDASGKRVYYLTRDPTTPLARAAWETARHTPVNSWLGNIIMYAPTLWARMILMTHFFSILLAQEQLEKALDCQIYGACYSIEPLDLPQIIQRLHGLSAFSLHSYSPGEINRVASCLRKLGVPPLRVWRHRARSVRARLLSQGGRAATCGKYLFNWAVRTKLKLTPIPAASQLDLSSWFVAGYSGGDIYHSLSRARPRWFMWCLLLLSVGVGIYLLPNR

Consider `COP(=O)(OC)OP(=O)(OC)OP(=O)(OC)OC[C@H]1O[C@@H](n2cc(F)c3c(N)ncnc32)[C@](C)(F)[C@@H]1O` (stereo partly specified), for which the IC50 turned out to be 6 µM in data set [1] and 4 µM in data set [2]. For the same compound, in the data set on Hepacivirus hominis, the Ratio IC50 came to 1.5.
On to `COP(=O)(OC)OP(=O)(OC)OP(=O)(OC)OC[C@H]1O[C@@H](n2ccc3c(N)ncnc32)[C@](C)(F)[C@@H]1O` (stereo partly specified), for which the IC50 in data set [1] was found to be 15 µM. In addition, the Ratio IC50 with Hepacivirus hominis was 1.
For `C#Cc1cn([C@H]2O[C@H](CO)[C@@H](O)[C@@]2(C)F)c2nc(N)nc(N)c12`, the half-maximal inhibitory concentration (IC50) with Vero stood at 61.7 µM; in the data set with PBMC, 54 µM; in the data set with CCRF-CEM it was 26.5 µM. The figures for the EC50 (in the data set with Hepatitis C virus; in data set [4]) were > 10 µM and 7.1 µM, respectively. Further, the figures for the EC90 (in the data set with Hepatitis C virus; in data set [4]) were > 10 µM and 59.1 µM, respectively. For the same compound, the outcome in the data set on Hepatitis B virus was inactive. Besides, in the data set with Huh-7 [3], the CC50 is > 10 µM.
Take `C[C@@]1(F)[C@H](O)[C@@H](CO)O[C@H]1n1cc(I)c2c(N)ncnc21`: the IC50 with Vero stood at 21.4 µM; with PBMC it was 53.2 µM; with CCRF-CEM, 24 µM. Moreover, the EC50 in the data set with Hepatitis C virus is 1.1 µM; in data set [4], 94 µM. In addition, the values for the EC90 (in the data set on Hepatitis C virus; in data set [4]) were > 33 µM and > 100 µM, respectively. In addition, the CC50 at 96 h in data set [5] was 10.4 µM.
As to `C[C@@]1(F)[C@H](O)[C@@H](CO)O[C@H]1n1ccc2c(N)nc(N)nc21`, the IC50 in the data set on Vero, in the data set on PBMC and in the data set on CCRF-CEM was > 100 µM throughout. Also, the EC50 was > 10 µM with Hepatitis C virus and > 100 µM in data set [4]. In the data set on Hepatitis C virus, the EC90 is > 10 µM. In addition, the Stability entry in the data set with Huh-7 [6] and with Huh-7 [7] was “Stable” in each case. Also, in the data set with Huh-7 [3], the cytotoxic concentration (CC50) was > 10 µM.
With `C[C@@]1(F)[C@H](O)[C@@H](CO)O[C@@H]1n1cc(C#Cc2ccccc2)c2c(N)ncnc21`, the IC50 with Vero turned out to be 51.3 µM; in the data set on PBMC, 40.8 µM; with CCRF-CEM, 15.7 µM. Moreover, the half-maximal effective concentration (EC50) is > 10 µM in the data set on Hepatitis C virus and 7.7 µM in data set [4]. Moreover, the EC90 in the data set on Hepatitis C virus is > 10 µM; in data set [4] it was 38 µM. In the data set with Hepatitis B virus, the result was inactive. Also, in the data set with Huh-7 [3], the CC50 was > 10 µM.
With `CCOC(=O)[C@H](C)NP(=O)(OC[C@H]1O[C@@H](n2ccc3c(N)nc(N)nc32)[C@](C)(F)[C@@H]1O)Oc1ccccc1` (stereo partly specified), the IC50 with Vero, in the data set on PBMC and with CCRF-CEM was > 100 µM throughout. Moreover, the EC50 with Hepatitis C virus was > 10 µM; in data set [4] it was 88 µM. In addition, the EC90 in the data set on Hepatitis C virus is > 10 µM; in data set [4] it was > 100 µM. In the data set with Huh-7 [7], the Stability result is “Unstable”. The CC50 with Huh-7 [3] is > 10 µM.
Turning to `C[C@@]1(F)[C@H](O)[C@@H](CO)O[C@@H]1n1cc(I)c2c(N)ncnc21`, the concentration for half-maximal inhibition (IC50) with Vero is 65.9 µM; with PBMC it was > 100 µM; in the data set on CCRF-CEM it was 40.9 µM. For the same compound, the EC50 was 7 µM with Hepatitis C virus and > 100 µM in [4]. For the same compound, the EC90 is 24.9 µM in the data set with Hepatitis C virus and > 100 µM in [4]. The result in the data set with Hepatitis B virus was Active. In data set [5], the CC50 at 96 h is > 33 µM. The Activity result with HepG2 is given as “Toxic”.
For `COC(=O)/C=C/c1cn([C@H]2O[C@H](CO)[C@@H](O)[C@@]2(C)F)c2ncnc(N)c12`, the IC50 in the data set with Vero, in the data set on PBMC and in the data set on CCRF-CEM was > 100 µM each time. Also, the EC50 with Hepatitis C virus was > 10 µM; in data set [4], 0.71 µM. The result in the data set with Hepatitis B virus was inactive. Besides, the CC50 in the data set on Huh-7 [3] was > 10 µM. The EC90 in [4] came to 9.5 µM.
`C[C@@]1(F)[C@H](O)[C@@H](CO)O[C@H]1n1cc(C#Cc2ccccc2)c2c(N)ncnc21`: the IC50 in the data set on Vero came to 45.7 µM; in the data set with PBMC it was 41.1 µM; in the data set on CCRF-CEM it was 11.6 µM. Also, the EC50 in the data set with Hepatitis C virus is < 10 µM; in [4], 10.7 µM. Also, the result in the data set with Hepatitis B virus was Active. Further, the cytotoxic concentration (CC50) with Huh-7 [3] was < 10 µM. Moreover, the 90% effect concentration (EC90) in data set [4] stood at 31.1 µM. Further, in the data set on HepG2, the Activity entry is on record as “Toxic”.
